Test results as given in ChEMBL document CHEMBL1221292, “Design, synthesis, and evaluation of quinazoline T cell proliferation inhibitors” (Bioorg Med Chem, 2010).
pIC50: −log10 of the molar value. Activity calls are given as the source filed them. No cut-off for these calls is given here.

What was measured:
[1] = system: PBMC; assay: Inhibition of PMA/anti-CD28-stimulated IL2 production in human PBMC cells up to 5 uM after 12 hrs by ELISA; type: functional, cell-based
In short: (§1)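 Jurkat or PBMC treated 12 h with 1 µM, 0.5 µM or no inhibitor. 1 × 10^6 cells were then stimulated 12 h with plate-bound anti-TCR C305 (1:500) alone, or with anti-CD28 (1:100) and/or PMA (50 ng/ml); ionomycin 1 µM was also used. Cells spun out at 130g. Supernatant IL-2 measured by ELISA, absorbance 450 nm.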

[2] = system: Splenocyte; assay: Inhibition of irradiated BALB/c mouse splenocyte-stimulated IL2 secretion in 2C mouse splenocyte after 72 hrs by mixed lymphocyte reaction; type: functional, cell-based
In short: (§2)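 MLR: splenocytes from 2c mice stimulated by irradiated BALB/c splenocytes in the presence of compound at the specified concentrations, 96-well cultures up to 72 h. Supernatants collected at 24, 48 and 72 h; IL-2 measured by ELISA at 450 nm.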

[3] = system: PBMC; assay: Antiproliferative activity against CD3+ expressing human PBMC after 72 hrs by BrdU incorporation assay; type: functional, cell-based
In short: (§3)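 PBMC isolated from healthy donor blood on Ficoll. CD3+ T cells purified with anti-CD3 (autoMACS), identity confirmed as CD3+ by flow cytometry; CD3-depleted PBMC also kept. Stimulation: ConA (10 µg/mL), ODN2006 (0.5 µg/mL) or LPS (50 µg/mL); depleted PBMC got ODN2006 or LPS. Cultured 72 h with inhibitor. Read-out was BrdU uptake, normalized to maximal proliferation without inhibitor.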

[4] = system: PBMC; assay: Antiproliferative activity against LPS-stimulated human PBMC after 72 hrs by BrdU incorporation assay; type: functional, cell-based; in short: as §3
[5] = system: PBMC; assay: Cell cycle arrest in human PBMC assessed as accumulation at G2 phase by flow cytometry; type: functional
In short: (§4)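 PBMC treated with inhibitor 12 and 24 h, then pelleted, PBS-washed and fixed in cold 70% ethanol for at least 12 h. RNase A added for 30 min in the dark, then propidium iodide; DNA content analysed by FACS for G2 and sub-G1 fractions.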

[6] = system: PBMC; assay: Antiproliferative activity against CD3 deficient human PBMC after 72 hrs by BrdU incorporation assay; type: functional, cell-based; in short: as §3
[7] = system: PBMC; assay: Antiproliferative activity against ConA-stimulated human PBMC after 72 hrs by BrdU incorporation assay; type: functional, cell-based
In short: (§5)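 Cells grown in RPMI at 37 °C, 5% CO2, then serum-starved 12 h. PBMC stimulated with ConA 10 µg/mL; Jurkat need no stimulation. 1 × 10^5 cells cultured 3 days with or without inhibitor, duplicate wells. Labelled with 10 µM BrdU, DNA denatured, anti-BrdU-POD added, colorimetric TMB read-out; IC50 derived.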

[8] = system: Jurkat; assay: Antiproliferative activity against ConA-stimulated human Jurkat after 72 hrs by BrdU incorporation assay; type: functional, cell-based
[9] = system: PBMC; assay: Antiproliferative activity against non-stimulated human PBMC after 72 hrs by BrdU incorporation assay; type: cell-based
[10] = system: HEK293; assay: Antiproliferative activity against FCS-stimulated human HEK293 cells after 72 hrs by BrdU incorporation assay; type: functional, cell-based; conditions: HEK293, 72 h
In short: (§6)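 Non-hematopoietic lines grown in DMEM, serum-starved 12 h, then stimulated: 10% FCS (HEK293, A375), PDGF 30 ng/mL (NIH 3T3), EGF 30 ng/mL (MDA-MB-231). 1 × 10^5 cells cultured 3 days over increasing inhibitor concentrations, duplicate wells. Proliferation by 10 µM BrdU labelling with colorimetric anti-BrdU-POD ELISA (TMB).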

[11] = system: Jurkat; assay: Inhibition of anti-TCR/antiCD28-stimulated IL2 production in human Jurkat cells […] after 12 hrs by ELISA; type: functional, cell-based; in short: as §1
[12] = system: Jurkat; assay: Antiproliferative activity against non-stimulated human Jurkat cells after 72 hrs by BrdU incorporation assay; type: functional, cell-based; in short: as §5
[13] = system: Jurkat; assay: Inhibition of TCR-mediated Zap70 phosphorylation in human Jurkat cells after 16 hrs by Western blotting; type: cell-based
In short: (§7)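 Jurkat treated 16 h with inhibitor, then stimulated 1 min at 37 °C with C305 (1:500) or mock PBS. Cells lysed at 2 × 10^7 cells/mL in NP-40 buffer with phosphatase and protease inhibitors. SLP-76 immunoprecipitated; pTyr detected by Western blot with 4G-10. For ZAP-70 activity, ZAP-70 IP was incubated with recombinant His-SLP-76 and 5 µM ATP for 15 min at 30 °C, then blotted for pTyr.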

[14] = system: PC-3; assay: Antiproliferative activity against stimulated human PC3 after 72 hrs by BrdU incorporation assay; type: functional, cell-based; conditions: PC-3, 72 h
[15] = system: PBMC; assay: Cell cycle arrest in human PBMC assessed as accumulation at subG1 phase by flow cytometry; type: functional; in short: as §4
[16] = Antiproliferative activity against stimulated human keratinocytes after 72 hrs by BrdU incorporation assay; type: functional, cell-based; conditions: Keratinocyte
[17] = system: NIH3T3; assay: Antiproliferative activity against non-stimulated mouse NIH/3T3 cells after 72 hrs by BrdU incorporation assay; type: functional, cell-based; conditions: NIH3T3, 72 h
[18] = system: Splenocyte; assay: Inhibition of irradiated BALB/c mouse splenocyte-stimulated IL2 secretion in 2C mouse splenocyte at 1 uM after 24 hrs by mixed lymphocyte reaction; type: functional, cell-based; in short: as §2
[19] = system: A-375; assay: Antiproliferative activity against FCS-stimulated human A375 cells after 72 hrs by BrdU incorporation assay; type: functional, cell-based; conditions: A-375, 72 h; in short: as §6
[20] = system: Jurkat; assay: Inhibition of TCR-mediated SLP76 phosphorylation in human Jurkat cells after 16 hrs by Western blotting; type: cell-based; in short: as §7
[21] = system: PBMC; assay: Antiproliferative activity against ODN2006-stimulated human PBMC after 72 hrs by BrdU incorporation assay; type: functional, cell-based; in short: as §3
[22] = system: PC-3; assay: Antiproliferative activity against non-stimulated human PC3 after 72 hrs by BrdU incorporation assay; type: functional, cell-based; conditions: PC-3, 72 h
[23] = system: Jurkat; assay: Inhibition of anti-TCR-stimulated IL2 production in human Jurkat cells […] by ELISA; type: functional, cell-based; in short: as §1
[24] = system: A-375; assay: Antiproliferative activity against non-stimulated human A375 cells after 72 hrs by BrdU incorporation assay; type: functional, cell-based; conditions: A-375, 72 h
[25] = system: MDA-MB-231; assay: Antiproliferative activity against stimulated human MDA-MB-231 cells after 72 hrs by BrdU incorporation assay; type: functional, cell-based; conditions: MDA-MB-231, 72 h; in short: as §6
[26] = system: Jurkat; assay: Antiproliferative activity against human Jurkat cells after 72 hrs by BrdU incorporation assay; type: functional, cell-based; in short: as §5
[27] = system: PBMC; assay: Inhibition of anti-TCR-stimulated IL2 production in human PBMC cells […] after 12 hrs by ELISA; type: functional, cell-based; in short: as §1
[28] = system: Jurkat; assay: Inhibition of PMA/anti-CD28-stimulated IL2 production in human Jurkat cells […] after 12 hrs by ELISA; type: functional, cell-based; in short: as §1
[29] = system: HEK293; assay: Antiproliferative activity against non-stimulated human HEK293 cells after 72 hrs by BrdU incorporation assay; type: functional, cell-based; conditions: HEK293, 72 h
[30] = system: PBMC; assay: Inhibition of anti-TCR/PMA-stimulated IL2 production in human PBMC cells […] after 12 hrs by ELISA; type: functional, cell-based; in short: as §1
[31] = system: MDA-MB-231; assay: Antiproliferative activity against non-stimulated human MDA-MB-231 cells after 72 hrs by BrdU incorporation assay; type: functional, cell-based; conditions: MDA-MB-231, 72 h
[32] = system: NIH3T3; assay: Antiproliferative activity against PDGF-stimulated mouse NIH/3T3 cells after 72 hrs by BrdU incorporation assay; type: functional, cell-based; conditions: NIH3T3, 72 h; in short: as §6

For `COc1cc(-c2nc(Nc3ccc(C)cc3)c3ccccc3n2)cc(OC)c1OC`, which inhibition [1] is on record?
Its inhibition is “inactive”.

What about the inhibition [2] of the same compound?
The inhibition was “inactive”.

And the pIC50 [3]?
Its pIC50 is 7.00.

And the pIC50 [4]?
Its pIC50 is 6.30.

What about the Activity [5] of the same compound?
Its Activity is 50%.

What about the Activity [6] of the same compound?
The Activity was “Active”.

What about the pIC50 [7] of the same compound?
Its pIC50 is 7.15.

What about the pIC50 [8] of the same compound?
The pIC50 was 7.00.

And the pIC50 [9]?
The pIC50 was 7.30.

And the pIC50 [10]?
Its pIC50 is 5.00.

And the inhibition [11]?
The inhibition was “inactive”.

And the pIC50 [12]?
The pIC50 was 7.30.

And the inhibition [13]?
Its inhibition is “Dose-dependent effect”.

And the pIC50 [14]?
Its pIC50 is under 5.00.

And the Activity [15]?
The Activity was 9.5%.

What about the pIC50 [16] of the same compound?
The pIC50 was under 5.00.

What about the pIC50 [17] of the same compound?
Its pIC50 is 5.52.

And the inhibition [18]?
The inhibition was “inactive”.

And the pIC50 [19]?
Its pIC50 is under 5.00.

What about the inhibition [20] of the same compound?
Its inhibition is “Dose-dependent effect”.

What about the pIC50 [21] of the same compound?
The pIC50 was 6.30.

And the pIC50 [22]?
The pIC50 was 5.00.

And the inhibition [23]?
Its inhibition is “inactive”.

What about the pIC50 [24] of the same compound?
Its pIC50 is 6.10.

And the pIC50 [25]?
Its pIC50 is under 5.00.

What about the pIC50 [26] of the same compound?
Its pIC50 is 7.54.

And the inhibition [27]?
The inhibition was “inactive”.

What about the inhibition [28] of the same compound?
The inhibition was “inactive”.

What about the pIC50 [29] of the same compound?
The pIC50 was 5.00.

What about the inhibition [30] of the same compound?
The inhibition was “inactive”.

What about the pIC50 [31] of the same compound?
The pIC50 was under 5.00.

What about the pIC50 [32] of the same compound?
Its pIC50 is 5.15.
